What was measured:
Serratia marcescens [1] = assay: Antibacterial activity against Serratia marcescens IMRU 70 at 1 mg/mL […] by agar diffusion assay; assay type: functional; settings: read-out: DIZ
Aspergillus ochraceus [2] = assay: Antifungal activity against Aspergillus ochraceus Wilhelm AUCC 230 at 1 mg/mL after 48 hrs by agar diffusion assay; assay type: functional; settings: Wilhelm AUCC 230, 48 h, read-out: DIZ
Procedure, shortened: (§1)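 Fungi were grown on Czapek's–Dox agar and assayed by agar diffusion. Test solution was 1 mg mL-1 in DMF, with DMF as negative control. After 48 h incubation, the inhibition zone diameter was measured in mm.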

Proteus mirabilis [3] = assay: Antibacterial activity against Proteus mirabilis NCT 289 at 1 mg/mL […] by agar diffusion assay; assay type: functional; settings: read-out: DIZ
Penicillium chrysogenum [4] = assay: Antifungal activity against Penicillium chrysogenum Thom AUCC 530 at 1 mg/mL after 48 hrs by agar diffusion assay; assay type: functional; settings: Thom AUCC 530, 48 h, read-out: DIZ; procedure, shortened: as §1
Staphylococcus aureus [5] = assay: Antibacterial activity against Staphylococcus aureus NCTC 7447 at 1 mg/mL […] by agar diffusion assay; assay type: functional; settings: read-out: DIZ
Bacillus cereus [6] = assay: Antibacterial activity against Bacillus cereus ATCC 14579 at 1 mg/mL […] by agar diffusion assay; assay type: functional; settings: read-out: DIZ
Aspergillus ochraceus [7] = assay: Antifungal activity against Aspergillus ochraceus Wilhelm AUCC 230 at 25 ug/mL after 24 hrs by agar diffusion assay; assay type: functional; settings: Wilhelm AUCC 230, 24 h, read-out: DIZ
Staphylococcus aureus [8] = assay: Antibacterial activity against Staphylococcus aureus NCTC 7447 at 25 ug/mL […] by agar diffusion assay; assay type: functional; settings: read-out: DIZ
Proteus mirabilis [9] = assay: Antibacterial activity against Proteus mirabilis NCT 289 at 25 ug/mL […] by agar diffusion assay; assay type: functional; settings: read-out: DIZ
Bacillus cereus [10] = assay: Antibacterial activity against Bacillus cereus ATCC 14579 at 25 ug/mL […] by agar diffusion assay; assay type: functional; settings: read-out: DIZ
Serratia marcescens [11] = assay: Antibacterial activity against Serratia marcescens IMRU 70 at 25 ug/mL […] by agar diffusion assay; assay type: functional; settings: read-out: DIZ
Penicillium chrysogenum [12] = assay: Antifungal activity against Penicillium chrysogenum Thom AUCC 530 at 25 ug/mL after 24 hrs by agar diffusion assay; assay type: functional; settings: Thom AUCC 530, 24 h, read-out: DIZ
Bacillus cereus [13] = assay: Antibacterial activity against Bacillus cereus ATCC 14579 after 24 hrs by agar diffusion assay; assay type: functional; settings: ATCC 14579, 24 h
Aspergillus ochraceus [14] = assay: Antifungal activity against Aspergillus ochraceus Wilhelm AUCC 230 at 30 ug/mL after 48 hrs by agar diffusion assay; assay type: functional, organism-based
Penicillium chrysogenum [15] = assay: Antifungal activity against Penicillium chrysogenum Thom AUCC 530 at 30 ug/mL after 48 hrs by agar diffusion assay; assay type: functional, organism-based
Procedure, shortened: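 Agar-diffusion assay on Czapek's–Dox agar inoculated with the fungal culture. Test solutions were 1 mg mL-1 in DMF, with DMF as the negative control and Mycostatine (30 µg mL-1) as the reference drug. Plates were incubated for 48 h, and the inhibition zone diameter was measured in mm.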

Penicillium chrysogenum [16] = assay: Antifungal activity against Penicillium chrysogenum Thom AUCC 530 after 48 hrs by agar diffusion assay; assay type: functional; settings: Thom AUCC 530, 48 h

Molecule	zone of inhibition at 1000 µg/mL (Serratia marcescens [1]) [mm]	zone of inhibition at 1000 µg/mL (Aspergillus ochraceus [2]) [mm]	zone of inhibition at 1000 µg/mL (Proteus mirabilis [3]) [mm]	zone of inhibition at 1000 µg/mL (Penicillium chrysogenum [4]) [mm]	zone of inhibition at 1000 µg/mL (Staphylococcus aureus [5]) [mm]	zone of inhibition at 1000 µg/mL (Bacillus cereus [6]) [mm]	zone of inhibition at 25 µg/mL (Aspergillus ochraceus [7]) [mm]	zone of inhibition at 25 µg/mL (Staphylococcus aureus [8]) [mm]	zone of inhibition at 25 µg/mL (Proteus mirabilis [9]) [mm]	zone of inhibition at 25 µg/mL (Bacillus cereus [10]) [mm]	zone of inhibition at 25 µg/mL (Serratia marcescens [11]) [mm]	zone of inhibition at 25 µg/mL (Penicillium chrysogenum [12]) [mm]	MIC (Bacillus cereus [13]) [µg/mL]	inhibition zone (IZ) (Aspergillus ochraceus [14]) [mm]	inhibition zone (IZ) (Penicillium chrysogenum [15]) [mm]	MIC (Penicillium chrysogenum [16]) [µg/mL]
COc1ccc(/C=C2/SC(=S)N(c3ccc(S(N)(=O)=O)cc3)C2=O)cc1	15	19	19	17	27	10	–	–	–	–	–	–	–	–	–	–
CC1(C)S[C@@H]2[C@H](NC(=O)[C@H](N)c3ccccc3)C(=O)N2[C@H]1C(=O)O [AMPICILLIN]	–	–	–	–	–	–	10	40	40	43	40	16	–	–	–	–
Cc1ccc(/C=C2/SC(=S)N(c3ccc(S(N)(=O)=O)cc3)C2=O)cc1	18	14	17	10	14	34	–	–	–	–	–	–	< 50	–	–	–
NYSTATIN	–	–	–	–	–	–	–	–	–	–	–	–	–	40	43	–
CCO/C=C1/SC(=S)N(c2ccc(S(N)(=O)=O)cc2)C1=O	23	12	23	18	25	12	–	–	–	–	–	–	–	–	–	–
O=C1CSC(=S)N1c1ccc(S(=O)(=O)Nc2ncccn2)cc1	22	15	19	35	18	16	–	–	–	–	–	–	–	–	–	< 50
NS(=O)(=O)c1ccc(N2C(=O)CSC2=S)cc1	20	18	24	16	28	13	–	–	–	–	–	–	–	–	–	–
COc1ccc(/C=C2\SC(=S)N(c3ccc(S(=O)(=O)c4ccc(N5C(=O)/C(=C/c6ccc(OC)cc6)SC5=S)cc4)cc3)C2=O)cc1	13	11	25	11	17	16	–	–	–	–	–	–	–	–	–	–
O=C1CSC(=S)N1c1ccc(S(=O)(=O)c2ccc(N3C(=O)CSC3=S)cc2)cc1	10	26	24	12	15	13	–	–	–	–	–	–	–	–	–	–
N#CC(C#N)=C1SC(=S)N(c2ccc(S(N)(=O)=O)cc2)C1=O	24	14	18	14	15	32	–	–	–	–	–	–	< 50	–	–	–
NS(=O)(=O)c1ccc(N2C(=O)/C(=C\c3ccc(/C=C4/SC(=S)N(c5ccc(S(N)(=O)=O)cc5)C4=O)cc3)SC2=S)cc1	19	16	22	15	13	33	–	–	–	–	–	–	< 50	–	–	–
CN(C)/C=N/S(=O)(=O)c1ccc(N2C(=O)/C(=C\N(C)C)SC2=S)cc1	12	16	20	16	16	15	–	–	–	–	–	–	–	–	–	–

Source: ChEMBL document CHEMBL1154098, “Synthesis, characterization and in vitro antimicrobial activity of novel 2-thioxo-4-thiazolidinones and 4,4'-bis(2-thioxo-4-thiazolidinone-3-yl)diphenylsulfones” (2009)
